Consider four compounds from ChEMBL document CHEMBL1811897, “Nicotinic acetylcholine receptor efficacy and pharmacological properties of 3-(substituted phenyl)-2β-substituted tropanes” (J Med Chem, 2010).

Molecules are shown by their SMILES. Activity calls are given as the source filed them.

For experiment [1], the species on record is Homo sapiens. In words: Selectivity for human NET over human DAT.
Experiment [2] addresses Sodium-dependent noradrenaline transporter (Homo sapiens, UniProt P23975). Description: Inhibition of human NET expressed in HEK293 cells assessed as inhibition of [3H]NE reuptake after 10 mins by scintillation counting. The class given is cell-based.
Experiment [3] deals with Sodium-dependent serotonin transporter (Homo sapiens, UniProt P31645). Description: Inhibition of human SERTexpressed in HEK293 cells assessed as inhibition of [3H]5HT reuptake after 10 mins by scintillation counting. The class given is cell-based.
Chain of Sodium-dependent serotonin transporter (P31645 whole entry): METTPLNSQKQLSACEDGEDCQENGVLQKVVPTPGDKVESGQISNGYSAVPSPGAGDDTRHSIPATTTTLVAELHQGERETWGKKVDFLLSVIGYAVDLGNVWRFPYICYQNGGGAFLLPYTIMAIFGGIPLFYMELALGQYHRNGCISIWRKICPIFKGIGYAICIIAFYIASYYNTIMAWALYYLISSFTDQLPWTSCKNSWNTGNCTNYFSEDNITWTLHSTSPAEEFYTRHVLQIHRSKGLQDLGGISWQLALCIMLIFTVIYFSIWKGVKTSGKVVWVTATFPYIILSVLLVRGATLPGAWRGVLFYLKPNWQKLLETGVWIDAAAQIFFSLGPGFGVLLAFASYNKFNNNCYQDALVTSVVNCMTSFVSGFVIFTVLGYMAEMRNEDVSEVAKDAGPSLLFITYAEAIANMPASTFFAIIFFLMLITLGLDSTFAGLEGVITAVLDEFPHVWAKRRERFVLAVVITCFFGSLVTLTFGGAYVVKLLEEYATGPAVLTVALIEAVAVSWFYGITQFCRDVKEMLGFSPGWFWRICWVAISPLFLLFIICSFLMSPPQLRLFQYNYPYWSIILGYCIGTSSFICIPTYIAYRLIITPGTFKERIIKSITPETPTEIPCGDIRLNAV
Experiment [4] addresses Sodium-dependent dopamine transporter (Homo sapiens, UniProt Q01959). Description: Inhibition of human DAT expressed in HEK293 cells assessed as inhibition of [3H]DA reuptake after 10 mins by scintillation counting. The format is cell-based.
Experiment [5] concerns Mus musculus. Description: Inhibition of nicotine-induced antinociception activity in ICR mouse assessed as paw licking and jumping latency dministered subcutaneously 15 mins prior to nicotine challenge and measured after 5 mins of 2.5 mg/kg nicotine challenge by hot plate test. The format is functional, organism-based. Further details: dose 2.5 mg/kg, route subcutaneous. Put shortly: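 Hot plate was held at 55 °C with a 40 s cutoff. End-point was paw lick or jump. Control latency was measured twice, ≥10 min apart. Response was calculated as %MPE. Groups of 8–12; AD50 from ≥4 doses.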

Experiment [6] has as its system Mus musculus. In words: Inhibition of nicotine-induced hypolocomotion in ICR mouse assessed as number of photocell interruption dministered subcutaneously 15 mins prior to nicotine challenge and measured after 5 mins of […] nicotine challenge. The format is functional, organism-based. Further details: dose 1.5 mg/kg, route subcutaneous.
Experiment [7] concerns Mus musculus. In words: Inhibition of nicotine-induced antinociception activity in ICR mouse assessed as latency to remove tail administered subcutaneously 15 mins prior to nicotine challenge and measured after 5 mins of 2.5 mg/kg nicotine challenge by tail-flick test. The format is functional, organism-based. Further details: dose 2.5 mg/kg, route subcutaneous. Put shortly:
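Radiant heat was aimed at the upper tail, with a 10 s cutoff. Baseline latency was 2–4 s for each mouse. Response was expressed as %MPE. AD50 with confidence limits came from ≥4 doses and ≥8 mice per dose.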
For orientation: Hot-plate and tail-flick tests time the reaction to a heat stimulus.

The species entered for experiment [8] is Homo sapiens. Description: Selectivity for human NET over human ganglionic alpha3beta4alpha5beta2 nAChR.
In experiment [9] the test system is Mus musculus. Description: Inhibition of nicotine-induced conditioned place preference in ICR mouse assessed as activity count and time spent in chamberdministered subcutaneously 15 mins prior to 0.5 mg/kg nicotine challenge up to 4 days using photosensors. The format is functional, organism-based. Also noted: dose 0.5 mg/kg, route subcutaneous. In short, it runs like this: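 Unbiased three-compartment CPP in male ICR mice. Day 1: 5 min confinement to the middle compartment, then 15 min free access; mice were grouped by equal bias. Days 2–4: vehicle or test drug s.c. 15 min before nicotine (0.5 mg/kg s.c.) in the paired side, with saline on the opposite side, 20 min sessions. Day 5: drug-free test with photosensor recording. AD50 from ≥3 doses, ≥8 mice per dose.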

Experiment [10] addresses T1, Neuronal acetylcholine receptor; alpha4/beta4 (Homo sapiens, UniProt P30926+P43681). In words: Antagonist activity against human alpha4beta4 nAChR in SHEP1 cells assessed as inhibition of carbamylcholine induced 86Rb+ efflux. The format is functional, cell-based. Put shortly:
(§1)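 86Rb+ efflux was evoked by carbamylcholine at its EC80–EC90 concentration, with test ligand present. Cells were TE671/RD (α1*), SH-SY5Y (α3β4*) or transfected SH-EP1 (α4β2 or α4β4). For weak antagonists the minimum was fixed at 0%.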

Experiment [11] has as its target T2, Neuronal acetylcholine receptor; alpha4/beta2 (Homo sapiens, UniProt P17787+P43681). In words: Agonist activity at human alpha4beta2 nAChR in SHEP1 cells assessed as 86Rb+ efflux at 5 nM to 100 uM. The class given is functional, cell-based. In short, it runs like this: (§2)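 Test ligands were applied alone at ~5 nM to 100 μM in 86Rb+ efflux assays. Cells were TE671/RD (endogenous muscle-type α1*), SH-SY5Y (endogenous α3β4*) or transfected SH-EP1 (human α4β2 or α4β4). Non-specific efflux was subtracted. Intrinsic activity was normalized to specific efflux, defined as efflux with fully efficacious carbamylcholine minus efflux with buffer alone.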

For experiment [12], the target named is T2, Neuronal acetylcholine receptor; alpha4/beta2. Description: Antagonist activity against human alpha4beta2 nAChR in SHEP1 cells assessed as inhibition of carbamylcholine induced 86Rb+ efflux. The format is functional, cell-based. Put shortly: as §1
For experiment [13], the target named is T1, Neuronal acetylcholine receptor; alpha4/beta4. In words: Agonist activity against human alpha4beta4 nAChR in SHEP1 cells assessed as 86Rb+ efflux at 5 nM to 100 uM. The format is functional, cell-based. Put shortly: as §2
In experiment [14] the test system is Mus musculus. In words: Antipyretic activity against nicotine-induced hypothermia in ICR mouse assessed as change in rectal temperature dministered subcutaneously 15 mins prior to nicotine challenge and measured after 30 mins of 2.5 mg/kg nicotine challenge. Further details: dose 2.5 mg/kg, route subcutaneous. The class given is functional, organism-based. In short, it runs like this: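 Male ICR mice (20–25 g) were pretreated with saline or test drug 15 min before s.c. nicotine at 2.5 mg/kg. Rectal temperature was read by thermistor probe (24 mm insertion) just before and 30 min after nicotine, and the change was taken. Ambient temperature was 21–24 °C. AD50 with confidence limits came from ≥4 doses and ≥8 mice per dose.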

In experiment [15] the target is T3, Acetylcholine receptor; alpha1/beta1/delta/gamma (Homo sapiens, UniProt P02708+P07510+P11230+Q07001). Description: Antagonist activity against human muscle-type alpha1beta1gammadelta nAChR in TE671/RD cells assessed as inhibition of carbamylcholine induced 86Rb+ efflux. The class given is functional, cell-based. In short, it runs like this: as §1
T3 sequence (P02708 whole entry): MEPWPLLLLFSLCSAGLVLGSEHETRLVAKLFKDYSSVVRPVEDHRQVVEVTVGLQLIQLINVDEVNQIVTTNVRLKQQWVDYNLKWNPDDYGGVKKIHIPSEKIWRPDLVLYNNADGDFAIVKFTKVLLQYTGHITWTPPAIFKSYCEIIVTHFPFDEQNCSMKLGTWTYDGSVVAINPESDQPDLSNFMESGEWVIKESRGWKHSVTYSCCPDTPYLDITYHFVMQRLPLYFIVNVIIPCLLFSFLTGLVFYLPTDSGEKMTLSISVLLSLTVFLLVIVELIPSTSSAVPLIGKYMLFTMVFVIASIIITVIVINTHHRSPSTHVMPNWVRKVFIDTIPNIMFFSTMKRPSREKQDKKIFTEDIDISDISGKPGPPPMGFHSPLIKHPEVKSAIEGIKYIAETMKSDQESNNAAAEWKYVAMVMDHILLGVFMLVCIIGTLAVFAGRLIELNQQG
T3 sequence (P07510 whole entry): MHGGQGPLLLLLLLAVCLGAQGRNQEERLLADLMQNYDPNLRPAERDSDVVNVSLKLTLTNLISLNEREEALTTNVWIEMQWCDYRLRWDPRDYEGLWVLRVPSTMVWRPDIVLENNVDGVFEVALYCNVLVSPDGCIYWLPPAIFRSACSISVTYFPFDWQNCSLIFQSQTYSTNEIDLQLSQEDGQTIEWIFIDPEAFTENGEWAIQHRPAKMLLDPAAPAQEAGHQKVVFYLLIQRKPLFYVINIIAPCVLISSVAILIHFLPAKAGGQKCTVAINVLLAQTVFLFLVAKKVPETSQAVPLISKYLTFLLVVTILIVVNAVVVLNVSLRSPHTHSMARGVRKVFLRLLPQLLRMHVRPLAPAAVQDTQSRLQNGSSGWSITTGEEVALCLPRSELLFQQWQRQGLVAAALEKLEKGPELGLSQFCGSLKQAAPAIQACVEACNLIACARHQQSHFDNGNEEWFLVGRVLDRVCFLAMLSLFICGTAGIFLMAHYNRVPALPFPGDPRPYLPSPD
T3 sequence (P11230 whole entry): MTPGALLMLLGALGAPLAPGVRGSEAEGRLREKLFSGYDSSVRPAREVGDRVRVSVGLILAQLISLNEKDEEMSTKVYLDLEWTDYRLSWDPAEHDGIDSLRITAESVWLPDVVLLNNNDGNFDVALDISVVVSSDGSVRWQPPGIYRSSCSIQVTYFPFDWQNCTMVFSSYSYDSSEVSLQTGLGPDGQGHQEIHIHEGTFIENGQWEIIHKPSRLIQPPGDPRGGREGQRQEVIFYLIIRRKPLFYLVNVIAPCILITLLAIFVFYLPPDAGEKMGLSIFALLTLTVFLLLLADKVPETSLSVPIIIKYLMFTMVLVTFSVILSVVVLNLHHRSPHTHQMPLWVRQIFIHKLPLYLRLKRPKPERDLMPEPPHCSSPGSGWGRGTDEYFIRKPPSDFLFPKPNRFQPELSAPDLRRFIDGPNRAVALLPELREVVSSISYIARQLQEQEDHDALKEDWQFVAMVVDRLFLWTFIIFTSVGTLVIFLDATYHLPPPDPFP
T3 sequence (Q07001 whole entry): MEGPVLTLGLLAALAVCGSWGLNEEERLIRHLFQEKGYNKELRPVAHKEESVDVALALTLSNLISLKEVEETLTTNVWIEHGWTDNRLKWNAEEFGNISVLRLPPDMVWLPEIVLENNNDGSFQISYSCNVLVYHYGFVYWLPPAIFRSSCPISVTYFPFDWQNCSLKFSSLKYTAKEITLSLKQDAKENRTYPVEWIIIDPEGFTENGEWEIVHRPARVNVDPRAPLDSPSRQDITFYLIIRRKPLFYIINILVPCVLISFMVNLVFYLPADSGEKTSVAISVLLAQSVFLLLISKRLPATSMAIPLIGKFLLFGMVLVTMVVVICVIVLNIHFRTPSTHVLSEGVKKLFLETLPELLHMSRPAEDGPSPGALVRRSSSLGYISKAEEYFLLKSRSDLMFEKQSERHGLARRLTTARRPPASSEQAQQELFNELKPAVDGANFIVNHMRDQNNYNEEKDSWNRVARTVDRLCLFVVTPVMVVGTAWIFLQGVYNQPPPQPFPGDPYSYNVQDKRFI
Experiment [16] deals with T3, Acetylcholine receptor; alpha1/beta1/delta/gamma. Description: Agonist activity at human muscle-type alpha1beta1gammadelta nAChR in TE671/RD cells assessed as 86Rb+ efflux at 5 nM to 100 uM. The format is functional, cell-based. In short, it runs like this:
as §2

The species named for experiment [17] is Homo sapiens. Description: Selectivity for human ganglionic alpha3beta4alpha5beta2 nAChR over human alpha4beta2 nAChR.
Experiment [18] addresses Cannabinoid receptor 1 (Homo sapiens) (UniProt P21554). Description: Positive allosteric modulator activity at CB1 receptor.
The target of experiment [19] is Neuronal acetylcholine receptor; alpha3/beta4 (Homo sapiens) (UniProt P30926+P32297). Description: Antagonist activity against human ganglionic alpha3beta4 nAChR in SHSY5Y cells assessed as inhibition of carbamylcholine induced 86Rb+ efflux at 10 uM. The format is functional, cell-based. Particulars: SH-SY5Y.
The species named for experiment [20] is Homo sapiens. Description: Selectivity ratio for human DAT over human SERT.
The species named for experiment [21] is Homo sapiens. Description: Selectivity for human DAT over human ganglionic alpha3beta4alpha5beta2 nAChR.
Experiment [22] is filed under the species Homo sapiens. In words: Selectivity ratio for human DAT over human NET.

Chain of Sodium-dependent dopamine transporter (Q01959 whole entry): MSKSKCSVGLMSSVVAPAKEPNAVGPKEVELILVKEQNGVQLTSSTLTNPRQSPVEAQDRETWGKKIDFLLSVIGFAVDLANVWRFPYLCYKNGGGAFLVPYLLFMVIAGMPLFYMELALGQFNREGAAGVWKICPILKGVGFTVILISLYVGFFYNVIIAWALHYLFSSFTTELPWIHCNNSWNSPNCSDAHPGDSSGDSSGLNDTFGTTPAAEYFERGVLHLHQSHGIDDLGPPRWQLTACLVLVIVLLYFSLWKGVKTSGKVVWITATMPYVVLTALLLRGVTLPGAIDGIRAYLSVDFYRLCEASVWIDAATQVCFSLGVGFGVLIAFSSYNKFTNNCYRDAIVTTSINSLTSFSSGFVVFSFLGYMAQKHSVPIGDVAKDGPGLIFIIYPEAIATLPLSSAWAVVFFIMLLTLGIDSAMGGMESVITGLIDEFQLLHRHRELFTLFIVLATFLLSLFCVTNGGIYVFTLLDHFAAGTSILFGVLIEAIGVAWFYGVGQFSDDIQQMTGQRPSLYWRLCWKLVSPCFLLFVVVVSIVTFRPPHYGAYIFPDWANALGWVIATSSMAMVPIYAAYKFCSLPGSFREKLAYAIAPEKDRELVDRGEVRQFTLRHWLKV
T1 sequence (P30926 whole entry): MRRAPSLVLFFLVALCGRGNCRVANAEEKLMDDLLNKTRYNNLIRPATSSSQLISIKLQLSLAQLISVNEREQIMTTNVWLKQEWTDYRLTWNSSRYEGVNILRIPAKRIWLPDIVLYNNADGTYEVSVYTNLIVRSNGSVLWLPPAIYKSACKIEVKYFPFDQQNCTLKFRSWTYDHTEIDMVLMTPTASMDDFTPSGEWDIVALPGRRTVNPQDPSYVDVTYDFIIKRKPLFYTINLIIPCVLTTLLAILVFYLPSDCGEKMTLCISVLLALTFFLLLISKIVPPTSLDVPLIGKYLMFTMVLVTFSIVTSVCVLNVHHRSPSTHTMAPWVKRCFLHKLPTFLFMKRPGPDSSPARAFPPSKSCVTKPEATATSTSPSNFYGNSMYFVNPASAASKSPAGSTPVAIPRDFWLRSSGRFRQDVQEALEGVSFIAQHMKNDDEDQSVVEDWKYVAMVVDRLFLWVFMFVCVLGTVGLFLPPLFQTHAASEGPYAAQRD
T1 sequence (P43681 whole entry): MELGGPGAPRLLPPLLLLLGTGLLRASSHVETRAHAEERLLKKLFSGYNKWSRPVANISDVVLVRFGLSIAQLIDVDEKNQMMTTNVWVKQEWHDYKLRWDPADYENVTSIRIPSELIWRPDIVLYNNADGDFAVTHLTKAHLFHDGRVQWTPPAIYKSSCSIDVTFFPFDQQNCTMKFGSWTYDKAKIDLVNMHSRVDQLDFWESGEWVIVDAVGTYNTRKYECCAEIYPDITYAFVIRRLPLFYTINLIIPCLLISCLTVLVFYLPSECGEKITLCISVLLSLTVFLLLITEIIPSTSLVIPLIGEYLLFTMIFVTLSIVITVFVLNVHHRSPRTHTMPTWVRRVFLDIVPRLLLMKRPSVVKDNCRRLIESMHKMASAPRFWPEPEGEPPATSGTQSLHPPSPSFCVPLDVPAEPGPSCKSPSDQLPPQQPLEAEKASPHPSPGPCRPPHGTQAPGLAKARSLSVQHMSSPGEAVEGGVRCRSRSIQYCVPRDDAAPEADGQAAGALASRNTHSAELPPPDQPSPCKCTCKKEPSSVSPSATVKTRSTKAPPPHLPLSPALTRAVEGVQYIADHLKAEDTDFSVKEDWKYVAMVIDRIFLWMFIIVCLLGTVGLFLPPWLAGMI
Chain of Sodium-dependent noradrenaline transporter (P23975 whole entry): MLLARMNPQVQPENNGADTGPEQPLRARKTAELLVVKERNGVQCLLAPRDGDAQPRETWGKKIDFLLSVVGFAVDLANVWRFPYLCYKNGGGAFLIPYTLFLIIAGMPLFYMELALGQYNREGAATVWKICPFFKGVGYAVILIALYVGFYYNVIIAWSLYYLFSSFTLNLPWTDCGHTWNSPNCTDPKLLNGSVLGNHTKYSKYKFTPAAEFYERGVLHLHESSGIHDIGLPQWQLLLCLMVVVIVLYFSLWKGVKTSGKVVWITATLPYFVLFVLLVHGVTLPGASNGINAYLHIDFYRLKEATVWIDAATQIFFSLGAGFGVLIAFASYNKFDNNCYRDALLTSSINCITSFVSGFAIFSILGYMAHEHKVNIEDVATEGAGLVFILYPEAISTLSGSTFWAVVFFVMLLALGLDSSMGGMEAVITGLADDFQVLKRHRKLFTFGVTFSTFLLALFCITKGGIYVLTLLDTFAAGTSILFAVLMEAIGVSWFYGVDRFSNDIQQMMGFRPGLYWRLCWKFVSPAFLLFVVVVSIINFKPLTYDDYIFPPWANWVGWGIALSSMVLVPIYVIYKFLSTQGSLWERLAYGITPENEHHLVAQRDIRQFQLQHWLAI

With `COC(=O)[C@H]1[C@@H](c2ccc(Cl)c(C)c2)C[C@@H]2CC[C@H]1N2`, the values for the Ratio IC50 in the experiment filed under Homo sapiens [1] and in the experiment filed under Homo sapiens [8] were 2 and 3500, respectively. In addition, the IC50 in experiment [2] is 0.0009 µM; in [3], 0.0062 µM; in experiment [4], 0.0023 µM; in the experiment with Mus musculus [5], 0.78 mg/kg; with Mus musculus [6] it was 0.41 mg/kg; in the experiment on Mus musculus [7], 0.003 mg/kg. The IC50 stood at 0.25 mg/kg in the experiment on Mus musculus [9]; 12 µM in [10]; 16 µM in experiment [12]; 0.23 mg/kg in the experiment with Mus musculus [14]; 11 µM in experiment [15]. The outcome in experiment [11], in [13] and in experiment [16] was inactive.
With `COC(=O)[C@H]1[C@@H](c2ccc(Cl)c(C)c2)C[C@@H]2CC[C@H]1N2C`, the results for the Ratio IC50 in the experiment filed under Homo sapiens [1], in the experiment listed under Homo sapiens [8] and in the experiment filed under Homo sapiens [17] were 2, 3500 and 3, respectively. The IC50 in [2] came out at 0.0011 µM; in experiment [3], 0.001 µM; in experiment [4], 0.002 µM; with Mus musculus [5], 0.35 mg/kg; in the experiment with Mus musculus [6], 0.11 mg/kg; in the experiment with Mus musculus [7], 0.21 mg/kg. For the same compound, the IC50 in the experiment on Mus musculus [9] was 0.25 mg/kg; in experiment [10] it was 24 µM; in experiment [12] it was 9.8 µM; with Mus musculus [14], 0.14 mg/kg; in experiment [15], 26 µM. Further, the result in experiment [11], in [13] and in [16] was inactive.
`Cc1ccc([C@H]2C[C@@H]3CC[C@H]([C@H]2c2cc(-c4ccc(Cl)cc4)no2)N3C)cc1`: the IC50 is 0.31 µM in [2]; greater than 100 µM in experiment [3]; 0.011 µM in [4]; greater than 20 mg/kg with Mus musculus [5]; 8.7 mg/kg with Mus musculus [6]; greater than 20 mg/kg in the experiment on Mus musculus [7]. Further, the IC50 with Mus musculus [9] was 0.013 mg/kg; in [10], 57 µM; in [12], 942 µM; in the experiment on Mus musculus [14], greater than 20 mg/kg; in [15], 95 µM. In addition, the outcome in [11], in experiment [13] and in [16] was inactive. Also, the result in experiment [18] was Active.
For the compound `Cc1cc2nc([C@H]3[C@@H](c4ccc(Cl)cc4)C[C@@H]4CC[C@H]3N4C)[nH]c2cc1C`, the IC50 was 0.019 µM in [2]; greater than 100 µM in experiment [3]; 0.0073 µM in experiment [4]; 19 mg/kg in the experiment with Mus musculus [5]; greater than 20 mg/kg in the experiment with Mus musculus [6]; 0.11 mg/kg in the experiment with Mus musculus [7]. The IC50 in the experiment on Mus musculus [9] is 0.45 mg/kg; in experiment [10] it was 4.3 µM; in experiment [12], 1.8 µM; with Mus musculus [14], greater than 20 mg/kg; in [15], 4.7 µM. For the same compound, the inhibition result in [19] is “Active”. Besides, the result in experiment [11], in experiment [13] and in [16] was inactive. The Ratio IC50 came out at 2 in the experiment listed under Homo sapiens [20], 78 in the experiment filed under Homo sapiens [21], 3 in the experiment listed under Homo sapiens [17] and 2 in the experiment listed under Homo sapiens [22].
